# ChEMBL document CHEMBL1132183 (J Med Chem, 1999)
# Tests used:
# [1] = target: T1, Alpha-1A adrenergic receptor (Rattus norvegicus) (UniProt P43140); assay: Eudisimic ratio(ER) is the antilog of the defference between the pKb and pD2 values against Alpha-1A adrenergic receptor subtype
# T1 sequence (whole entry): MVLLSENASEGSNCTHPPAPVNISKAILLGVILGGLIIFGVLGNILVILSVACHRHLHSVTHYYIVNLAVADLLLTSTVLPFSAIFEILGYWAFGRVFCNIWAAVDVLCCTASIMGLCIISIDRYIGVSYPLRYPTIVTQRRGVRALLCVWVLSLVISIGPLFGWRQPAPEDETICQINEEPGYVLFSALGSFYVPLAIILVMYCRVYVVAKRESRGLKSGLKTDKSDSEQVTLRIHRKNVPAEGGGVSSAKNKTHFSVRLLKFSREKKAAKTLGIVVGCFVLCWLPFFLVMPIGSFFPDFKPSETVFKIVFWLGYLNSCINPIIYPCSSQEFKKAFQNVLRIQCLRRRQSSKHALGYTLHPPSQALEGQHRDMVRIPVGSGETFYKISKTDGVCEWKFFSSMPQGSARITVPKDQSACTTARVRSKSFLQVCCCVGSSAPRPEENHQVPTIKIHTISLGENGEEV
# Summary of the method: (§1)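 Eudismic ratio is the antilog of the difference between the pKb (functional α1 tissue assays) or pD2 (5-HT1A [35S]GTPγS stimulation) of the eutomer and that of its distomer.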
# [2] = target: T2, Alpha-1D adrenergic receptor (Rattus norvegicus) (UniProt P23944); assay: Eudisimic ratio(ER) is the antilog of the defference between the pKb and pD2 values against Alpha-1D adrenergic receptor subtype; type: functional; summary of the method: as §1
# T2 sequence (whole entry): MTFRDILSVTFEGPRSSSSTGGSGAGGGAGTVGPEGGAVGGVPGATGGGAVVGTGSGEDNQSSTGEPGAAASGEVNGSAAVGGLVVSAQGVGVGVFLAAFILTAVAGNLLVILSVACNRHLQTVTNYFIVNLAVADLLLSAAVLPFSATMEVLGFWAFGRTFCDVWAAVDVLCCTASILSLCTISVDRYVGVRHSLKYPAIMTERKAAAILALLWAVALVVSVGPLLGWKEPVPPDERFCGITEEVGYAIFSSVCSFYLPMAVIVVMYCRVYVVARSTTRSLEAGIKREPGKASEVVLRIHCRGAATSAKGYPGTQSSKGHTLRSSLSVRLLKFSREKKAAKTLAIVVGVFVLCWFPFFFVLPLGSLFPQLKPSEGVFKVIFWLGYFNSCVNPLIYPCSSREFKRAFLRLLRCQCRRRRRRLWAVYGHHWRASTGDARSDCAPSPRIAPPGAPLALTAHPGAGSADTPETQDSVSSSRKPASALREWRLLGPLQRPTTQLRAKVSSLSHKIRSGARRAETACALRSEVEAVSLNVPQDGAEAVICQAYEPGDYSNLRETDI
# [3] = target: T3, 5-hydroxytryptamine receptor 1A (Homo sapiens) (UniProt P08908); assay: Eudisimic ratio(ER) is the antilog of the defference between the pKb and pD2 values against 5-hydroxytryptamine 1A receptor; type: functional; summary of the method: as §1
# T3 sequence (whole entry): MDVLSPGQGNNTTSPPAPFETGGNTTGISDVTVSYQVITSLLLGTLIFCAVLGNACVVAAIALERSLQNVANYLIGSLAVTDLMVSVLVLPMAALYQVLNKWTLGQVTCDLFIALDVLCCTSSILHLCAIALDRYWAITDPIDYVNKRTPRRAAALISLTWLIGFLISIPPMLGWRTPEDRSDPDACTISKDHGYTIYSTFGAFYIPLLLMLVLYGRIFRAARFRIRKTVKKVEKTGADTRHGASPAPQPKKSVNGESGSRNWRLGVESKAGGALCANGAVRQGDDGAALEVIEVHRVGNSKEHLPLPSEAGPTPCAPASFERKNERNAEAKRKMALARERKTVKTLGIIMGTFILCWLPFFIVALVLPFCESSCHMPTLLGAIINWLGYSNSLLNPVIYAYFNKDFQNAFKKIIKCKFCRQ
# [4] = target: T1, Alpha-1A adrenergic receptor (Rattus norvegicus); assay: Eudisimic ratio(ER) is the antilog of the defference between the pKb and pD2 values against Alpha-1A adrenergic receptor; summary of the method: as §1
# [5] = target: T4, Alpha-1B adrenergic receptor (Homo sapiens, UniProt P35368); assay: Ability to displace [3H]prazosin from human cloned Alpha-1B adrenergic receptor
# T4 sequence (P35368 whole entry): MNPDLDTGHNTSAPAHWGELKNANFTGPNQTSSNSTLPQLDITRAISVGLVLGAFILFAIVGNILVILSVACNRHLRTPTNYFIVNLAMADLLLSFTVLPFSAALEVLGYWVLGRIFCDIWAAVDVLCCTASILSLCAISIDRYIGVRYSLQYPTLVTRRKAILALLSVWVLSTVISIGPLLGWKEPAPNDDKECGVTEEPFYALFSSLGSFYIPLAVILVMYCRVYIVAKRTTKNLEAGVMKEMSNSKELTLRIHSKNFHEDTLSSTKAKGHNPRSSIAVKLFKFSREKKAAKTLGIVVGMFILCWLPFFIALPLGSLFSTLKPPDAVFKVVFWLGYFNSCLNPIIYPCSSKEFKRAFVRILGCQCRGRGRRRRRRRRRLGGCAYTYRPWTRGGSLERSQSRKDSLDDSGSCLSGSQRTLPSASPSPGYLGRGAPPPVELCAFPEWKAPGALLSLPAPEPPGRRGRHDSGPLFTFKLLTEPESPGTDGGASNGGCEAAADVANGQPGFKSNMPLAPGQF
# Summary of the method: (§2)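 Competition binding at cloned human α1 subtypes stably expressed in CHO cells: membranes (30 μg protein) incubated 30 min at 25 °C in 50 mM Tris-HCl pH 7.4 with 0.1–0.4 nM [3H]prazosin and competitor (1 pM–10 μM). Nonspecific binding with 10 μM phentolamine; filtration and scintillation counting. Ki by Cheng–Prusoff; 2–3 experiments in triplicate.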
# [6] = target: T5, Alpha-1D adrenergic receptor (Homo sapiens, UniProt P25100); assay: Ability to displace [3H]prazosin from human cloned Alpha-1D adrenergic receptor; summary of the method: as §2
# T5 sequence (P25100 whole entry): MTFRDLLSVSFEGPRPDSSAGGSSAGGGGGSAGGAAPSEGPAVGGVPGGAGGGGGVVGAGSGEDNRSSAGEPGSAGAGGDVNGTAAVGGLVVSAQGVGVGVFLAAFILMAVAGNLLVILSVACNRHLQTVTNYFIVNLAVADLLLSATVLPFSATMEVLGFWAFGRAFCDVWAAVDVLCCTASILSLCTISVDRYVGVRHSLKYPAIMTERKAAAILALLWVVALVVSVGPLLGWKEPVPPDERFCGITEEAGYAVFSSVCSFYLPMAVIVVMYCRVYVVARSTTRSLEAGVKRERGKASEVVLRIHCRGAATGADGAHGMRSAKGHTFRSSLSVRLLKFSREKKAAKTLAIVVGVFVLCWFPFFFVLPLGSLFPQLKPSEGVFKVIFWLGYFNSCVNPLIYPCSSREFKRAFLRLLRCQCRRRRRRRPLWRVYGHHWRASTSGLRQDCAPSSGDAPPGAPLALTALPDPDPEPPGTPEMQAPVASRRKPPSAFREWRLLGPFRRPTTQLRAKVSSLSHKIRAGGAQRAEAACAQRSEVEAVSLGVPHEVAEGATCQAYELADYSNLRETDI
# [7] = target: T2, Alpha-1D adrenergic receptor (Rattus norvegicus); assay: Eudisimic ratio(ER) is the antilog of the defference between the pKb and pD2 values against alpha-1D-adrenoceptor subtype; type: functional; summary of the method: as §1
Structure (SMILES),ER [1],ER [2],ER [3],ER [4],Ki [5],Ki [6],ER [7]
O[C@H]1[C@@H](NC[C@H]2COc3ccccc3O2)CC[C@@H]1Oc1ccccc1,3,7,–,–,–,–,–
O[C@@H]1[C@H](NC[C@H]2COc3ccccc3O2)CC[C@H]1Oc1ccccc1,–,–,123,> 35,46.8 nM,7.94 nM,33
